{"source": "ChEMBL document CHEMBL3407478", "about": "“Development of a series of aryl pyrimidine kynurenine monooxygenase inhibitors as potential therapeutic agents for the treatment of Huntington's disease” (J Med Chem, 2015)", "key": {"[1]": {"target": "T1, Kynurenine 3-monooxygenase (Homo sapiens, UniProt O15229)", "T1 sequence (O15229 whole entry)": "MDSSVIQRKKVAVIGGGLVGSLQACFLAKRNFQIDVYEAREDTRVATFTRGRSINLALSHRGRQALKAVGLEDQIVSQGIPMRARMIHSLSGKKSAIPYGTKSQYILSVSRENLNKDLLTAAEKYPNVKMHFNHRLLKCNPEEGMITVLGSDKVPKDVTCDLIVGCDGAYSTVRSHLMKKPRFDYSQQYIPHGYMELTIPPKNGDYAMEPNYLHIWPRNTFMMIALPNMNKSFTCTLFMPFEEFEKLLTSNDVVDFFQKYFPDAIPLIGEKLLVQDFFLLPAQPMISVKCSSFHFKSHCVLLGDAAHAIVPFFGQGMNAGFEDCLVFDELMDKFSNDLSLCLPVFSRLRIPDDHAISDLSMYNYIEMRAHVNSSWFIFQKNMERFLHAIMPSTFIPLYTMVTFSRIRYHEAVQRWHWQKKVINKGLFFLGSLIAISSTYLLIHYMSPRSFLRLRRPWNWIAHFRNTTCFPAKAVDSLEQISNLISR", "test": "Inhibition of human KMO transfected in CHO cells assessed as conversion of kynurenine to 3-hydroxykynurenine by LC-MS/MS analysis", "format": "cell-based"}, "[2]": {"test": "Lipophilicity, log P of the compound at pH 7", "format": "physicochemical", "settings": "buffer"}, "[3]": {"test": "Permeability from apical to basolateral side in human Caco2 cells", "format": "ADME, cell-based", "settings": "Caco-2, read-out: permeability"}, "[4]": {"target": "Kynurenine 3-monooxygenase (Mus musculus, UniProt Q91WN4)", "sequence (Q91WN4 whole entry)": "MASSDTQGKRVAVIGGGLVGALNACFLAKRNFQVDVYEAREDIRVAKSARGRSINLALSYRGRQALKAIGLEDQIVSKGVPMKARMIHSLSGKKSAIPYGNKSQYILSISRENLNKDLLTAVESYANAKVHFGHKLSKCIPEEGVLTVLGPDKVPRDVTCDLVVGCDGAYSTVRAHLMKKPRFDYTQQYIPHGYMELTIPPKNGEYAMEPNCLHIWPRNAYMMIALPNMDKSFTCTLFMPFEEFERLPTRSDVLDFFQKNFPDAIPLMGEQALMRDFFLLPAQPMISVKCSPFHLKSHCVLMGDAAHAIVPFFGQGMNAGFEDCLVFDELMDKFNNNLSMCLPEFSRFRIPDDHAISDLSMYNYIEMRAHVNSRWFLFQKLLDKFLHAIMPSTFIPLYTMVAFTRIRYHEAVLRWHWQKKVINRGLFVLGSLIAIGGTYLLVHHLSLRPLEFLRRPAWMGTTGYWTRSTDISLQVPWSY", "test": "Inhibition of mouse KMO assessed as conversion of kynurenine to 3-hydroxykynurenine by LC-MS/MS analysis", "how_it_was_run": "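Mitochondrial fractions from mouse or rat liver tissue used as KMO source. Conversion of kynurenine to 3-hydroxykynurenine quantified by LC-MS/MS; IC50 averaged from triplicate tests.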"}, "[5]": {"target": "T1, Kynurenine 3-monooxygenase", "test": "Inhibition of KMO in human PBMC"}, "[6]": {"test": "Clearance in Sprague-Dawley rat plasma at 6.2 mg equivalents/kg, iv", "format": "ADME, cell-free"}, "[7]": {"test": "MRT in Sprague-Dawley rat plasma at 6.2 mg equivalents/kg, iv", "format": "ADME, cell-free", "how_it_was_run": "(§1)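 Nonfasted male Sprague-Dawley rats (300−370 g). Single iv tail-vein dose of 6.2 mg equiv/kg (1.24 mg equiv/mL in DMSO:PEG400:water 10:40:50) or oral gavage of 12 mg equiv/kg (1.20 mg equiv/mL in 10% hydroxypropyl-β-cyclodextrin). Terminal bleeds under isoflurane (N = 3) at 0.083−24 h; heparin plasma; tissues snap-frozen.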"}, "[8]": {"test": "Volume of distribution at steady state in Sprague-Dawley rat plasma at 6.2 mg equivalents/kg, iv", "format": "ADME, cell-free", "settings": "read-out: Vdss", "how_it_was_run": "as §1"}, "[9]": {"test": "Half life at steady state in Sprague-Dawley rat plasma at 6.2 mg equivalents/kg, iv", "format": "ADME, cell-free"}, "[10]": {"test": "Tmax in Sprague-Dawley rat plasma at 12 mg equivalents/kg, po", "format": "ADME, cell-free", "how_it_was_run": "as §1"}, "[11]": {"test_system": "Brain", "test": "Dose normalized Cmax in Sprague-Dawley rat brain at 6.2 mg equivalents/kg, iv", "format": "ADME, tissue-based", "settings": "in vivo"}, "[12]": {"test": "Tmax in Sprague-Dawley rat brain at 6.2 mg equivalents/kg, iv", "format": "ADME, tissue-based", "how_it_was_run": "as §1"}, "[13]": {"test_system": "Brain", "test": "Dose normalized AUC (0 to infinity) in Sprague-Dawley rat brain at 12 mg equivalents/kg, po", "format": "ADME, tissue-based", "settings": "in vivo"}, "[14]": {"test_system": "Plasma", "test": "Dose normalized AUC (0 to infinity) in Sprague-Dawley rat plasma at 10 mg equivalents/kg, po after 0.25 to 12 hrs", "format": "ADME, organism-based", "settings": "in vivo", "how_it_was_run": "(§2)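 Male Sprague-Dawley rats given a single oral dose of 10 mg equiv/kg as a 2 mg equiv/mL solution in 10% hydroxypropyl-β-cyclodextrin. Plasma, liver, kidney, cortex, striatum and CSF levels were measured from 0.25 to 12 h. Brain tissue was taken from nonperfused brains. CSF AUCN covers 0–8 h because the elimination phase was undefined.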"}, "[15]": {"test": "Half life in Sprague-Dawley rat plasma at 10 mg equivalents/kg, po after 0.25 to 12 hrs", "format": "ADME, organism-based", "how_it_was_run": "as §2"}, "[16]": {"test_system": "Cerebrospinal fluid", "test": "Dose normalized AUC (0 to infinity) in Sprague-Dawley rat CSF at 10 mg equivalents/kg, po after 0 to 8 hrs", "format": "ADME, organism-based", "settings": "in vivo", "how_it_was_run": "as §2"}, "[17]": {"test_system": "Striatum", "test": "Dose normalized Cmax in Sprague-Dawley rat striatum at 10 mg equivalents/kg, po after 0.25 to 12 hrs", "format": "ADME, organism-based", "settings": "in vivo", "how_it_was_run": "as §2"}, "[18]": {"test": "Half life in Sprague-Dawley rat striatum at 10 mg equivalents/kg, po after 0.25 to 12 hrs", "format": "ADME, organism-based", "how_it_was_run": "as §2"}, "[19]": {"test_system": "Kidney", "test": "Dose normalized AUC (0 to infinity) in Sprague-Dawley rat kidney at 10 mg equivalents/kg, po after 0.25 to 12 hrs", "format": "ADME, organism-based", "settings": "in vivo", "how_it_was_run": "as §2"}, "[20]": {"test_system": "Kidney", "test": "Dose normalized Cmax in Sprague-Dawley rat kidney at 10 mg equivalents/kg, po after 0.25 to 12 hrs", "format": "ADME, organism-based", "settings": "in vivo", "how_it_was_run": "as §2"}, "[21]": {"test": "Tmax in Sprague-Dawley rat kidney at 10 mg equivalents/kg, po after 0.25 to 12 hrs", "format": "ADME, organism-based", "how_it_was_run": "(§3)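 Fed male Sprague-Dawley rats given a single oral dose of 10 mg equiv/kg as 2 mg equiv/mL in 10% hydroxypropyl-β-cyclodextrin. Plasma, CSF, kidney, liver, and cortex and striatum from nonperfused brains sampled from 0.25 to 12 h.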"}, "[22]": {"test": "Half life in Sprague-Dawley rat kidney at 10 mg equivalents/kg, po after 0.25 to 12 hrs", "format": "ADME, organism-based", "how_it_was_run": "as §2"}, "[23]": {"test_system": "Liver", "test": "Dose normalized Cmax in Sprague-Dawley rat liver at 10 mg equivalents/kg, po after 0.25 to 12 hrs", "format": "ADME, organism-based", "settings": "in vivo", "how_it_was_run": "as §2"}, "[24]": {"test": "Tmax in Sprague-Dawley rat liver at 10 mg equivalents/kg, po after 0.25 to 12 hrs", "format": "ADME, organism-based", "how_it_was_run": "as §3"}, "[25]": {"test_system": "Brain", "test": "Dose normalized AUC (0 to infinity) in BCRP knock out FVB/N mouse brain at 5 mg equivalents/kg, iv by LC-MS/MS analysis", "format": "ADME, organism-based", "settings": "in vivo", "how_it_was_run": "(§4)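 Male mice given a single 5 mg equiv/kg iv bolus: FVB wild type, Bcrp(−/−), Mdr1a/b(−/−) and Mdr1a/b(−/−)/Bcrp(−/−). Brain and plasma concentration–time profiles were used to derive dose-normalized AUC (0–infinity).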"}, "[26]": {"test_system": "Brain", "test": "Dose normalized AUC (0 to infinity) in MDR1a knock out FVB/N mouse brain at 5 mg equivalents/kg, iv by LC-MS/MS analysis", "format": "ADME, organism-based", "settings": "in vivo", "how_it_was_run": "as §4"}, "[27]": {"test": "Fraction unbound in rat plasma", "format": "ADME, cell-free"}, "[28]": {"test_system": "Rattus norvegicus", "test": "Inhibition of KMO in Sprague-Dawley rat plasma assessed as time duration for elevation in kynurenine plasma level at 10 mg/kg, po by […] analysis", "format": "functional", "how_it_was_run": "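Sprague-Dawley rats given a single 10 mg/kg oral dose. KYN, 3-HK, KYNA and AA were quantified in plasma by LC-MS/MS at multiple time points.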"}, "[29]": {"test_system": "Rattus norvegicus", "test": "Inhibition of KMO in Sprague-Dawley rat brain assessed as time duration for elevation in kynurenic acid plasma level at 10 mg/kg, po by […] analysis", "format": "functional"}, "[30]": {"test_system": "Rattus norvegicus", "test": "Inhibition of KMO in Sprague-Dawley rat striatum brain microdialysate assessed as time duration for elevation in kynurenine level at 10 mg/kg, po by […] analysis", "format": "functional", "how_it_was_run": "(§5)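 Freely moving Sprague-Dawley rats given 10 mg/kg po, with a microdialysis probe implanted in the striatum. Dialysate was sampled over 0–240 min for free compound and for KYN, KYNA, AA and 3-HK, quantified by LC-MS/MS. Metabolite changes were compared with t = 0 min by 2-way ANOVA.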"}, "[31]": {"test_system": "Rattus norvegicus", "test": "Inhibition of KMO in Sprague-Dawley rat striatum brain microdialysate assessed as time duration for elevation in anthranilic acid level at 10 mg/kg, po by […] analysis", "format": "functional", "how_it_was_run": "as §5"}, "[32]": {"test_system": "Rattus norvegicus", "test": "Inhibition of KMO in po dosed Sprague-Dawley rat plasma assessed as elevation in kynurenine plasma level by […] analysis", "format": "functional, organism-based"}, "[33]": {"test_system": "Rattus norvegicus", "test": "Inhibition of KMO in po dosed Sprague-Dawley rat plasma assessed as elevation in kynurenic acid plasma level by […] analysis", "format": "functional, organism-based"}, "[34]": {"test_system": "Rattus norvegicus", "test": "Inhibition of KMO in po dosed Sprague-Dawley rat plasma assessed as reduction in 3-hydroxykynurenice acid plasma level by […] analysis", "format": "functional, organism-based"}, "[35]": {"test": "Oral bioavailability in Sprague-Dawley rat plasma at 12 mg equivalents/kg"}, "[36]": {"test_system": "Rattus norvegicus", "test": "Inhibition of KMO in po dosed Sprague-Dawley rat plasma assessed as reduction in quinolinic acid plasma level by LC-MS/MS analysis"}}, "note": "Active and inactive are the calls of the source. No cut-off for these calls is given here.", "data": [{"smiles": "O=C(O)c1cc(-c2ccc(OC3CC3)c(Cl)c2)ncn1", "values": [{"measurement": "IC50", "setting": "[1]", "value": 8, "unit": "nM"}, {"measurement": "logD", "setting": "[2]", "value": 0.9}, {"measurement": "Papp A→B", "setting": "[3]", "value": 18.7, "unit": "×10⁻⁶ cm/s"}, {"measurement": "IC50", "setting": "[4]", "value": 5.1, "unit": "nM"}, {"measurement": "IC50", "setting": "[5]", "value": 82, "unit": "nM"}, {"measurement": "clearance", "setting": "[6]", "value": 4.83, "unit": "mL/min/kg"}, {"measurement": "MRT", "setting": "[7]", "value": 1.1, "unit": "h"}, {"measurement": "Vd", "setting": "[8]", "value": 0.32, "unit": "L/kg"}, {"measurement": "half-life", "setting": "[9]", "value": 1.8, "unit": "h"}, {"measurement": "Tmax", "setting": "[10]", "value": 1, "unit": "h"}, {"measurement": "Cmax/dose", "setting": "[11]", "value": 0.25, "unit": "µM·kg/mg"}, {"measurement": "Tmax", "setting": "[12]", "value": 4.98, "unit": "min"}, {"measurement": "AUC/dose", "setting": "[13]", "value": 0.12, "unit": "µM·kg·h/mg"}, {"measurement": "AUC/dose", "setting": "[14]", "value": 5.3, "unit": "µM·kg·h/mg"}, {"measurement": "half-life", "setting": "[15]", "value": 1.7, "unit": "h"}, {"measurement": "AUC/dose", "setting": "[16]", "value": 0.014, "unit": "µM·kg·h/mg"}, {"measurement": "Cmax/dose", "setting": "[17]", "value": 0.047, "unit": "µM·kg/mg"}, {"measurement": "half-life", "setting": "[18]", "value": 2.3, "unit": "h"}, {"measurement": "AUC/dose", "setting": "[19]", "value": 70, "unit": "µM·kg·h/mg"}, {"measurement": "Cmax/dose", "setting": "[20]", "value": 26, "unit": "µM·kg/mg"}, {"measurement": "Tmax", "setting": "[21]", "value": 0.5, "unit": "h"}, {"measurement": "half-life", "setting": "[22]", "value": 2, "unit": "h"}, {"measurement": "Cmax/dose", "setting": "[23]", "value": 9.3, "unit": "µM·kg/mg"}, {"measurement": "Tmax", "setting": "[24]", "value": 0.5, "unit": "h"}, {"measurement": "AUC/dose", "setting": "[25]", "value": 0.17, "unit": "µM·kg·h/mg"}, {"measurement": "AUC/dose", "setting": "[26]", "value": 0.073, "unit": "µM·kg·h/mg"}, {"measurement": "fraction unbound", "setting": "[27]", "value": 0.05}, {"measurement": "Time", "setting": "[28]", "value": 8, "unit": "h"}, {"measurement": "Time", "setting": "[29]", "value": ">=4 hr"}, {"measurement": "Time", "setting": "[30]", "value": 40, "unit": "min"}, {"measurement": "Time", "setting": "[31]", "value": 40, "unit": "min"}, {"measurement": "inhibition", "setting": "[32]", "value": "Dose-dependent effect"}, {"measurement": "inhibition", "setting": "[33]", "value": "Dose-dependent effect"}, {"measurement": "inhibition", "setting": "[34]", "value": "Active"}, {"measurement": "bioavailability", "setting": "[35]", "value": 64, "unit": "%"}, {"measurement": "inhibition", "setting": "[36]", "value": "Dose-dependent effect"}]}]}
